Measurements collected from several papers.
Each line is one published result; the experiments were not run side by side.
Target: MAP kinase-activated protein kinase 2 (MAPKAPK2, Homo sapiens, UniProt P49137)

Compound | test | setting | remaining binding [%]
CN(C)c1nccc(-c2cnn3ncccc23)n1 | binding | 1 µM | 100
O=C(Nc1c[nH]nc1C(=O)NC1CCNCC1)c1cc(F)cc(F)c1 | binding, competition with immobilised ligand | 1 µM | 100
O=C(NCCCN1CCOCC1)c1ccc(Nc2ncc(Cl)c(-c3ccc(Cl)s3)n2)cc1 | binding, competition with immobilised ligand | 1 µM | 100
N[C@H]1CCN(c2nccc(-c3cnn4ncccc34)n2)C1 | binding | 1 µM | 39
COc1cnc(Nc2cccc(S(N)(=O)=O)c2)nc1N1CCN(c2ccccc2)C(=O)C1 | binding, competition with immobilised ligand | 1 µM | 100
CN([C@@H]1CCc2c(CC(=O)O)c3ccccc3n2C1)S(=O)(=O)c1ccc(F)cc1 | cell-free assay, competition with immobilised ligand | 1 µM | 100
Nc1ncc2c(n1)-c1c([nH]c3ccc(C#CC4CC4)cc13)CCCC2 | binding, competition with immobilised ligand | 1 µM | 86
Cc1cnn2ncc(-c3ccnc(N(C)C)n3)c2c1 | binding | 1 µM | 100
Cn1nc(C(F)(F)F)cc1-c1cnc(N2CCc3cc(S(=O)(=O)Nc4c(F)cc(Cl)cc4F)cc(N4CCCC4=O)c32)nc1 | cell-free assay, competition with immobilised ligand | 1 µM | 73
O=C(c1ccc(Nc2nccc(-c3cc4ccccc4s3)n2)cc1)N1CCC(N2CCCC2)CC1 | binding, competition with immobilised ligand | 1 µM | 100
CNC(=O)Nc1ccc2c(c1)[C@@]1(CC2)OC(=O)N(CC(=O)N(Cc2ccc(F)cc2)[C@@H](C)C(F)(F)F)C1=O | cell-free assay, competition with immobilised ligand | 1 µM | 100
C[C@@H]1CN(c2ccc3ncc(-c4ccc5[nH]nc(C6CC6)c5c4)n3n2)C[C@H](C)O1 | binding, competition with immobilised ligand | 50 nM | 62
CNC(=O)[C@@H]1CC[C@@H](n2c(-c3ccc4cnccc4c3)nc3ccc(C(=O)NCc4cccc(C(N)=O)c4)cc32)C1 | binding, competition with immobilised ligand | 1 µM | 98
CN(C)c1nccc(-c2cnc3ncccn23)n1 | binding | 1 µM | 84
C=CC(=O)N1CCC(C(=O)NCC(=O)N2CCN(c3nc(-c4cnc(N)nc4C(F)F)nc(N4CCOCC4)n3)CC2)CC1 | binding, competition with immobilised ligand | 1 µM | 100
O=C(NCCCN1CCOCC1)c1ccc(Nc2nccc(-c3cc4ccccc4s3)n2)cc1 | binding, competition with immobilised ligand | 1 µM | 100
COCCOc1nc(-c2ccc(Cl)nc2)nc2c1CN(C(=O)c1ncn3ccccc13)CC2 | cell-free assay, competition with immobilised ligand | 0.1 µM | 73
FC(F)(F)Oc1cccc(-c2cnc3ccc(-c4ccncc4)nn23)c1 | cell-free assay, competition with immobilised ligand | 5 µM | 100
O=C(O)c1cc(-c2ccc(C3CCNCC3)cc2)c2ccc(-c3ccc(C(F)(F)F)cc3)cc2c1 | cell-free assay, competition with immobilised ligand | 1 µM | 51
CC(C)(C)c1ccc(-c2nc(CBr)nn2-c2cccc(O)c2)cc1 | cell-free assay, competition with immobilised ligand | 10 µM | 100
O=C(NS(=O)(=O)c1ccc(NCC2CCOCC2)c([N+](=O)[O-])c1)c1ccc(N2CCN(Cc3ccc(C(F)(F)F)cc3-c3ccc(Cl)cc3)CC2)cc1Oc1cnc2[nH]ccc2c1 | cell-free assay, competition with immobilised ligand | 1 µM | 81
COc1ncc2cc3ccccc3nc2c1C#N | cell-free assay, competition with immobilised ligand | 5 µM | 100
CNCc1ccccc1-c1csc([C@H](C)Nc2nc(C)nc3cc(OC)c(OC)cc23)c1 | cell-free assay, competition with immobilised ligand | 1 µM | 80
CN(CCCC(F)(F)F)c1nccc(-c2cnn3ncccc23)n1 | binding | 1 µM | 100
